From ChEMBL document CHEMBL4118270, “Synthesis, in vitro and in silico studies of novel potent urease inhibitors: N-[4-({5-[(3-Un/substituted-anilino-3-oxopropyl)sulfanyl]-1,3,4-oxadiazol-2-yl}methyl)-1,3-thiazol-2-yl]benzamides” (Bioorg Med Chem, 2018)

Tests used:
[1] = biological target: Urease (Helicobacter pylori) (UniProt Q0PXQ5); test: Inhibition of Campylobacter pylori urease preincubated for 5 mins followed by urea addition measured after 10 mins by Berthelot assay relative to control; set-up: concentration or dose not given beside the values
Urease (Helicobacter pylori), sequence (Q0PXQ5 as listed by the source): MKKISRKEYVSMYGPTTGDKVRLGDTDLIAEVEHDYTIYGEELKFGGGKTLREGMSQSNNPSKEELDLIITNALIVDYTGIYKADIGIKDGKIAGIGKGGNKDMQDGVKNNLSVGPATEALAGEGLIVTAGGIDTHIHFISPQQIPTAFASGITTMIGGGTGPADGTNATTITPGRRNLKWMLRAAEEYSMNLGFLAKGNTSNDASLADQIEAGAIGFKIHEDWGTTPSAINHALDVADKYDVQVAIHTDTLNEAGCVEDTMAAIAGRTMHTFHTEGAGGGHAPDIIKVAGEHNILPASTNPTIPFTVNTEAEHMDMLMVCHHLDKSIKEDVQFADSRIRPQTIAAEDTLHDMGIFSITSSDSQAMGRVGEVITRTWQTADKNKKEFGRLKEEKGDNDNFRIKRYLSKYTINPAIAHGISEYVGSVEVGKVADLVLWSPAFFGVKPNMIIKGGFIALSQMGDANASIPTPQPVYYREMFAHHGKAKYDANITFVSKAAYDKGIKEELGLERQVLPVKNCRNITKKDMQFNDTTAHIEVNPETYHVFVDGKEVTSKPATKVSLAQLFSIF
In short: (§1)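 Modified Berthelot assay in pH 7.0 phosphate buffer. Sample and enzyme (0.135 units) are pre-incubated 5 min at 37 °C. Urea (20 mM stock) is added and incubated 10 min at 37 °C. […] IC50 is fitted from dilution series. Mean ± SEM, n = 3.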

Urease = Urease (Helicobacter pylori, UniProt Q0PXQ5); test: Inhibition of Campylobacter pylori urease preincubated for 5 mins followed by urea addition measured after 10 mins by Berthelot assay; in short: as §1
Urease, sequence (Q0PXQ5 whole entry): as the sequence (Q0PXQ5 as listed by the source) above

Structure (SMILES)	inhibition [1]	IC50 (Urease)
CCOc1ccc(NC(=O)CCSc2nnc(Cc3csc(NC(=O)c4ccccc4)n3)o2)cc1	88.8%	23.2 µM
Cc1cc(C)cc(NC(=O)CCSc2nnc(Cc3csc(NC(=O)c4ccccc4)n3)o2)c1	64.8%	52.1 µM
Cc1ccc(C)c(NC(=O)CCSc2nnc(Cc3csc(NC(=O)c4ccccc4)n3)o2)c1	77.9%	15.2 µM
O=C(CCSc1nnc(Cc2csc(NC(=O)c3ccccc3)n2)o1)Nc1ccccc1	98.5%	2.95 µM
NC(N)=S [THIOUREA]		21.1 µM
Cc1ccc(NC(=O)CCSc2nnc(Cc3csc(NC(=O)c4ccccc4)n3)o2)cc1C	76.5%	34.2 µM
Cc1cccc(NC(=O)CCSc2nnc(Cc3csc(NC(=O)c4ccccc4)n3)o2)c1C	69.8%	48.2 µM
CCc1ccccc1NC(=O)CCSc1nnc(Cc2csc(NC(=O)c3ccccc3)n2)o1	98.7%	2.58 µM
Cc1ccccc1NC(=O)CCSc1nnc(Cc2csc(NC(=O)c3ccccc3)n2)o1	98.2%	7.47 µM
Cc1cccc(C)c1NC(=O)CCSc1nnc(Cc2csc(NC(=O)c3ccccc3)n2)o1	98.5%	2.79 µM
CCc1ccc(NC(=O)CCSc2nnc(Cc3csc(NC(=O)c4ccccc4)n3)o2)cc1	74.2%	43.2 µM
Cc1cccc(NC(=O)CCSc2nnc(Cc3csc(NC(=O)c4ccccc4)n3)o2)c1	84.8%	12.2 µM
Cc1ccc(NC(=O)CCSc2nnc(Cc3csc(NC(=O)c4ccccc4)n3)o2)cc1	76.4%	29.2 µM
